In ChEMBL document CHEMBL1138042, “2-[(4-phenylpiperazin-1-yl)methyl]imidazo(di)azines as selective D4-ligands. Induction of penile erection by 2-[4-(2-methoxyphenyl)piperazin-1-ylmethyl]imidazo[1,2-a]pyridine (PIP3EA), a potent and selective D4 partial agonist” (J Med Chem, 2006):

How the values were obtained:
D(1A) dopamine receptor = D(1A) dopamine receptor (Sus scrofa, UniProt P50130); assay: Displacement of [3H][…] from dopamine receptor D1 in porcine striatal membrane; assay type: cell membranes, Striatum
D(2) dopamine receptor [1] = target: T1, D(2) dopamine receptor (Homo sapiens, UniProt P14416); assay: Displacement of [3H]spiperone from human dopamine receptor D2(long) in CHO cell membrane; assay type: cell membranes
D(4) dopamine receptor [2] = target: T2, D(4) dopamine receptor (Homo sapiens, UniProt P21917); assay: Displacement of [3H]spiperone from human dopamine receptor D4.4 in CHO cell membrane; assay type: cell membranes
T2 sequence (P21917 whole entry): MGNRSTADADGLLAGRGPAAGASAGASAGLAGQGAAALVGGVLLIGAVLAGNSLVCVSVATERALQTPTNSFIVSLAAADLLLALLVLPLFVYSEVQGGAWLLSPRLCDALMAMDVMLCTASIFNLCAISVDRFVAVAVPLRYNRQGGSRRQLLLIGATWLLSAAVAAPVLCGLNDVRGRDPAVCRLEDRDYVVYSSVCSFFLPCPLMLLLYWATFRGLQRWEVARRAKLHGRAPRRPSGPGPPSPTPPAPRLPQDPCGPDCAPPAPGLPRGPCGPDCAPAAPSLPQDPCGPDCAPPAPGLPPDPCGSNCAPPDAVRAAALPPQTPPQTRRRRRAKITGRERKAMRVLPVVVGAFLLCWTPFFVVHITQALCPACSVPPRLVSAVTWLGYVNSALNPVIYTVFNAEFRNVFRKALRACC

D(2) dopamine receptor [3] = target: T1, D(2) dopamine receptor; assay: Displacement of [3H]spiperone from human dopamine receptor D2(short) in CHO cell membrane; assay type: cell membranes
D(3) dopamine receptor = D(3) dopamine receptor (Homo sapiens, UniProt P35462); assay: Displacement of [3H]spiperone from human dopamine receptor D3 in CHO cell membrane; assay type: cell membranes
[4] = target: T3, D(4) dopamine receptor (Homo sapiens) (UniProt P21917); assay: Intrinsic activity at human D4.2 receptor assessed as [3H]thymidine incorporation in CHO 10001 cells relative to quinpirole by mitogenesis assay; assay type: functional, cell-based
T3 sequence (whole entry): T2 sequence (P21917 whole entry)
Outline: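 CHO10001 cells expressing human D4.2 were seeded at 5000 cells/well, grown 72 h in serum medium, then switched to serum-free medium. Compound was applied for 20 h at 8 concentrations (0.01-10 000 nM) in hexaduplicate. [³H]thymidine (0.02 µCi/well) was added for 2 h and incorporation counted.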

D(4) dopamine receptor [5] = target: T2, D(4) dopamine receptor; assay: Activity at human D4.2 receptor assessed as [3H]thymidine incorporation in CHO 10001 cells by mitogenesis assay; assay type: functional, cell-based
D(4) dopamine receptor [6] = target: T2, D(4) dopamine receptor; assay: Activity at human D4.4 receptor expressed in CHOK1 cells assessed as stimulation of [35S]GTP-gammaS binding; assay type: functional, cell-based, CHO-K1
[7] = target: T3, D(4) dopamine receptor (Homo sapiens); assay: Intrinsic activity at human D4.4 receptor expressed in CHOK1 cells assessed as stimulation of [35S]GTP-gammaS binding relative to quinpirole; assay type: functional, cell-based; conditions: CHO-K1
Outline: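 Membranes from CHO cells stably expressing human D4.4 (Bmax 2.25 pmol/mg protein) in HEPES buffer pH 7.4 with 1 µM GDP at 37 °C. Test agent given at eight concentrations (0.01–10 000 nM) in hexaduplicate for 30 min, then 0.1 nM [35S]GTPγS for a further 30 min. Bound label filtered and counted.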

[8] = target: 5-hydroxytryptamine receptor 2A (Sus scrofa, UniProt P50129); assay: Displacement of [3H]ketanserin from 5HT2 receptor in porcine cortical membrane; assay type: cell membranes
[9] = target: T4, Dopamine receptors; D2 & D4 (Homo sapiens) (UniProt P14416+P21917); assay: Selectivity for human dopamine D4.4 receptor over dopamine D2(short) receptor; assay type: protein assay
[10] = target: T4, Dopamine receptors; D2 & D4 (Homo sapiens); assay: Selectivity for human dopamine D4.4 receptor over dopamine D2(long) receptor; assay type: protein assay
[11] = Selectivity for human dopamine D4.4 receptor over porcine dopamine D1 receptor
[12] = target: Dopamine receptors; D3 & D4 (Homo sapiens) (UniProt P35462+P21917); assay: Selectivity for human dopamine D4.4 receptor over dopamine D3 receptor; assay type: protein assay
[13] = Selectivity for human dopamine D4.4 receptor over adrenergic alpha-1 receptor
Rattus norvegicus [14] = assay: Penile erection in Sprague-Dawley rat at 0.5 ug/kg, icv; assay type: functional; conditions: in the assay text read “0.5 ug/rat” for “0.5 ug/kg”
Outline: (§1)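 Male Sprague-Dawley rats (225-250 g) were dosed s.c. (0.2 mL/rat) or i.c.v. (10 µL/rat, via a stereotaxic guide cannula implanted under chloral hydrate 3 days earlier). Vehicle was ethanol diluted in water to 0.3%. Rats were acclimated 30 min in individual cages, then observed 60 min after injection. Erections were scored as penis emerging from the sheath. Means ± SEM, 6 rats/group; cannula placement was checked histologically.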

Rattus norvegicus [15] = assay: Penile erection in Sprague-Dawley rat at 5 ug/kg, sc; assay type: functional; outline: as §1
Rattus norvegicus [16] = assay: Penile erection in Sprague-Dawley rat at 1 ug, icv; assay type: functional; outline: as §1
Rattus norvegicus [17] = assay: Penile erection in Sprague-Dawley rat at 20 ug/kg, sc; assay type: functional; outline: as §1
[18] = target: Adrenergic receptor alpha-1 (Sus scrofa); assay: Displacement of [3H]prazosin from porcine Adrenergic alpha-1 receptor in porcine brain

Chain of 5-hydroxytryptamine receptor 2A (P50129 whole entry): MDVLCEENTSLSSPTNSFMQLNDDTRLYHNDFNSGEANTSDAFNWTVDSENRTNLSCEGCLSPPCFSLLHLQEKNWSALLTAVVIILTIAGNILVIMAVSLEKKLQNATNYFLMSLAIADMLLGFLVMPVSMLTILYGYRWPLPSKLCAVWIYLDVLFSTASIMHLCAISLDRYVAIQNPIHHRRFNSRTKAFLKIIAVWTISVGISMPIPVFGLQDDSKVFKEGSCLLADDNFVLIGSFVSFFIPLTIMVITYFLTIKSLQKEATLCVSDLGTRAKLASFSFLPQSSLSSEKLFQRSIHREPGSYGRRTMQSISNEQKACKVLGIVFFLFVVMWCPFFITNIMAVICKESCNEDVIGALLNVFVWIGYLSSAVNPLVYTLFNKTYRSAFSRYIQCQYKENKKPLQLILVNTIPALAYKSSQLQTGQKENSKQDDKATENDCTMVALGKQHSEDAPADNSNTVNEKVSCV
Chain of D(3) dopamine receptor (P35462 whole entry): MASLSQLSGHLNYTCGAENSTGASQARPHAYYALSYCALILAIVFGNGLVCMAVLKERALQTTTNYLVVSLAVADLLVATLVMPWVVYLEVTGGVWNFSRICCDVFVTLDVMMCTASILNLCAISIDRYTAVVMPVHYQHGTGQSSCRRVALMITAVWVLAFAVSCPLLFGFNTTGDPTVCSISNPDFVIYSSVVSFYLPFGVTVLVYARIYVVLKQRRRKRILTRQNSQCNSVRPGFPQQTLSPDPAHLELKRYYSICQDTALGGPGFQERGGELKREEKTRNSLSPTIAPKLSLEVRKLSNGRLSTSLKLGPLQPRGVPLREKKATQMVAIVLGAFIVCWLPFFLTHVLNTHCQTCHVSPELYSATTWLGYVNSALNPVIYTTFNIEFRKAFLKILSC
T4 sequence (P14416 whole entry, looked up, one chain of several): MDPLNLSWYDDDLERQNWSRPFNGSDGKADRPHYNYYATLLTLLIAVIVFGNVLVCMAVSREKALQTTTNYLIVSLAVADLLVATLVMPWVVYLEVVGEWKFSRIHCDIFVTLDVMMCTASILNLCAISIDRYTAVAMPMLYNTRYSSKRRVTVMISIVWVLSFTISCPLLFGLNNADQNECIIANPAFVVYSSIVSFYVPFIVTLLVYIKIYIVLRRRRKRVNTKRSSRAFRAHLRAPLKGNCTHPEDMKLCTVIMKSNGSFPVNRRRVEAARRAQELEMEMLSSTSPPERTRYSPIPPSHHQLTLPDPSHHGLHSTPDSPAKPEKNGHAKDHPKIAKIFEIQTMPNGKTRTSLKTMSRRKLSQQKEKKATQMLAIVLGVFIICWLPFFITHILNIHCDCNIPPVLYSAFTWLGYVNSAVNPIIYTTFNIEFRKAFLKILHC
T1 sequence (P14416 whole entry): as the sequence (P14416 whole entry, looked up, one chain of several) above
Chain of D(1A) dopamine receptor (P50130 whole entry): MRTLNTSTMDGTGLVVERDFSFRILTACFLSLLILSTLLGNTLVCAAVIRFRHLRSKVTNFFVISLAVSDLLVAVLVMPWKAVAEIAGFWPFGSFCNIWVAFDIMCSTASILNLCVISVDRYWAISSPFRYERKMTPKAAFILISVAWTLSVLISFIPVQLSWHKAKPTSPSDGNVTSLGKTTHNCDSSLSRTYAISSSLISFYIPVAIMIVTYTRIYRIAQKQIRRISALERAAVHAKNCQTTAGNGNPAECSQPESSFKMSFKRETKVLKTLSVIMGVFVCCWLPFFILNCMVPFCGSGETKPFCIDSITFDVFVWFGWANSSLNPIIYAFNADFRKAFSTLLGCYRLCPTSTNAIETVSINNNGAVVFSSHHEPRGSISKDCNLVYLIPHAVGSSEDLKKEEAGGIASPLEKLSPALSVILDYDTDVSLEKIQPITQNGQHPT
Chain of Dopamine receptors; D3 & D4 (Homo sapiens) (P35462 whole entry, looked up, one chain of several): as the sequence (P35462 whole entry) above

| SMILES | Ki (D(1A) dopamine receptor) [nM] | Ki (D(2) dopamine receptor [1]) [nM] | Ki (D(4) dopamine receptor [2]) [nM] | Ki (D(2) dopamine receptor [3]) [nM] | Ki (D(3) dopamine receptor) [nM] | Activity [4] [%] | further results |
| --- | --- | --- | --- | --- | --- | --- | --- |
| N#Cc1ccc2[nH]c(CN3CCN(c4ccccc4)CC3)cc2c1 | 13000 | – | – | – | – | – | – |
| CN1CCN(c2ccc3nc(CN4CCN(c5ccc(Cl)c(Cl)c5)CC4)cn3n2)CC1 | 13000 | 8000 | 1900 | 7800 | 880 | – | – |
| Clc1ccc(N2CCN(Cc3cn4ccccc4n3)CC2)cc1 | 6700 | 15000 | 7 | 16000 | 8800 | 6 | EC50 (D(4) dopamine receptor [5]): 1.8 nM; EC50 (D(4) dopamine receptor [6]): 2.6 nM; Activity [7]: 18%; Ki [8]: 1200 nM |
| N#Cc1ccc2[nH]c(CN3CCN(c4ccc(F)cc4)CC3)cc2c1 | 8600 | – | – | – | – | – | – |
| COc1ccccc1N1CCN(Cc2cn3cc(C)cc(Br)c3n2)CC1 | 5600 | 240 | 0.99 | 150 | 670 | – | – |
| COc1ccccc1N1CCN(Cc2cn3cc(C)cc(-c4ccccc4)c3n2)CC1 | 2900 | 49 | 0.84 | 28 | 390 | – | – |
| Fc1ccc(N2CCN(Cc3cn4cccnc4n3)CC2)cc1 | 47000 | 55000 | 2800 | 49000 | 60000 | – | – |
| Clc1ccc(N2CCN(Cc3cn4cc(Br)ccc4n3)CC2)cc1Cl | 2500 | 3500 | 0.99 | 3700 | 1000 | 0 | Selectivity ratio [9]: > 440; Selectivity ratio [10]: > 440; Selectivity ratio [11]: > 440; Selectivity ratio [12]: > 440 |
| Clc1ccc(N2CCN(Cc3cn4ccccc4n3)CC2)cc1Cl | 2300 | 3200 | 1.4 | 2700 | 1700 | 0 | Ki [8]: 1200 nM |
| Clc1ccc(N2CCN(Cc3cn4nc(N5CCCCC5)ccc4n3)CC2)cc1Cl | 2200 | 1100 | 120 | 710 | 850 | – | – |
| COc1ccccc1N1CCN(Cc2cn3nc(Cl)ccc3n2)CC1 | 7700 | 96 | 1.6 | 79 | 1400 | 0 | Ki [8]: 3400 nM |
| Fc1ccc(N2CCN(Cc3cn4nc(Cl)ccc4n3)CC2)cc1 | 7000 | 9900 | 4 | 12000 | 5600 | – | – |
| COc1ccccc1N1CCN(Cc2cn3cc(C)cc(-n4cccn4)c3n2)CC1 | 8700 | 530 | 1.6 | 280 | 2400 | – | – |
| Cc1cccc(C(=O)NCN2CCN(c3ccccc3C#N)CC2)c1 | – | – | – | – | – | – | Selectivity ratio [13]: 8 |
| COc1ccccc1N1CCN(Cc2cn3c(-n4cccn4)cccc3n2)CC1 | 27000 | 590 | 0.94 | 280 | 1000 | – | – |
| COc1ccccc1N1CCN(Cc2cn3cc(C)cc(C#N)c3n2)CC1 | 40000 | 4200 | 1.3 | 2700 | 3500 | – | Selectivity ratio [9]: 2080; Selectivity ratio [10]: 3230 |
| COc1ccccc1N1CCN(Cc2cn3cc(I)ccc3n2)CC1 | 6400 | 73 | 0.33 | 72 | 600 | 10 | EC50 (D(4) dopamine receptor [5]): 0.52 nM |
| COc1ccccc1N1CCN(Cc2cn3ccccc3n2)CC1 | – | – | – | – | – | 46 | Activity (Rattus norvegicus [14]): 1.12; Activity (Rattus norvegicus [15]): 1.02; Activity (Rattus norvegicus [16]): 2.32; Activity [7]: 57%; Activity (Rattus norvegicus [17]): 2.42; Ki [8]: 5900 nM |
| COc1ccccc1N1CCN(Cc2cn3cc(Br)ccc3n2)CC1 | 7100 | 130 | 0.25 | 140 | 800 | 0 | – |
| COc1ccccc1N1CCN(Cc2cn3cc(C)cc(I)c3n2)CC1 | 5900 | 88 | 0.53 | 97 | 470 | 0 | – |
| Clc1ccc(N2CCN(Cc3cn4nc(Cl)ccc4n3)CC2)cc1 | 5500 | 12000 | 2 | 8200 | 7700 | 0 | Ki [8]: 910 nM |
| Fc1ccc(N2CCN(Cc3cn4ccccc4n3)CC2)cc1 | 8400 | 21000 | 44 | 19000 | 3100 | – | Selectivity ratio [9]: > 440; Selectivity ratio [10]: > 440; Selectivity ratio [11]: > 440; Selectivity ratio [12]: > 440; Ki [8]: 860 nM; Ki [18]: 260 nM |
| Fc1ccc(N2CCN(Cc3cn4ccncc4n3)CC2)cc1 | 15000 | 64000 | 500 | 68000 | 42000 | – | – |
| COc1ccccc1N1CCN(Cc2cn3cc(C)cc(N4CCOCC4)c3n2)CC1 | 6400 | 210 | 2.3 | 100 | 2100 | – | – |
| Clc1ccc2nc(CN3CCN(c4ccc(Cl)c(Cl)c4)CC3)cn2n1 | 1500 | 1100 | 1.3 | 670 | 1500 | 0 | Ki [8]: 1200 nM |
